Source: PubChem
The list is not random: actives were taken first. Their share in the collection is about 3.5%.
MrgX1 agonist = activates human MrgX1 receptor signaling; Q96LB2; MrgX1-HEK293 cells, Fluo-4 calcium fluorescence, agonist mode; active compounds read high; B-score at 10 µM; 310,000 compounds, 0.44% hits; AID 588627;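 active = calcium response B-score plate-corrected fluorescence ratio at least 3 library SD, with starting fluorescence B-score inside 5 SD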
Target sequence (Q96LB2 whole entry, looked up): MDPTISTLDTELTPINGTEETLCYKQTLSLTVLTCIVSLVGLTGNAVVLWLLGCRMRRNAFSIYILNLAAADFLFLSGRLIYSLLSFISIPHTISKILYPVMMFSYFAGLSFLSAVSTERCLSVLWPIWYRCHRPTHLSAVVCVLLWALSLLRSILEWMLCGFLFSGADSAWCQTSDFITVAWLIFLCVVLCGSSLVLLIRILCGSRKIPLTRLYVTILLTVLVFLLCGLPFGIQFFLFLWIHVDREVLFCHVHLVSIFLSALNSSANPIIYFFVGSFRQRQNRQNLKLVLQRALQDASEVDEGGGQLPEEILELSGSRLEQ
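Material: MrgX1-expressing HEK293 cells / Dosing: compound as first of three additions / Incubation: overnight seeding, then 1 h dark dye loading / Signal: Fluo-4 NW calcium fluorescence / Evaluation: B-scored fluorescence response ratio / Benchmarks: positive and negative control wells on each plate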
MrgX1 allo act = allosterically activates human MrgX1 receptor signaling; B-score at 10 µM; MrgX1-HEK293, Fluo-4 calcium flux, FDSS; active compounds read high; 310,000 compounds, 0.63% hits;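 active = plate-corrected calcium response at least 3 library SD above typical, normal starting fluorescence, not activating the receptor alone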;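 note: compound read alongside a low EC10 to EC30 dose of BAM8-22 agonist; peak minus trough fluorescence over baseline measured at the second addition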
RGS4 pot = RGS4 potentiation or activation; B-score at 10 µM; HEK293 M3R/inducible RGS4, carbachol calcium flux Fluo4; active compounds read low; 310,000 compounds, 0.92% hits;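 active = B-score of the integrated calcium signal more than 4 SD below the library mean, with starting fluorescence not abnormally high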;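 note: negative B-score means reduced calcium response which marks RGS4 activation or potentiation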
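Assay system: HEK293 FlpIn-TREx cells, stable M3R, doxycycline-inducible RGS4 / Probe or stimulus: carbachol, ECmax concentration / Times: overnight RGS4 induction, 30 min dye load 37 °C, 20 min compound RT / Signal: kinetic calcium fluorescence imaging with Fluo4-AM dye, 2 µM / Measure: Agonist-evoked peak-minus-minimum fluorescence over baseline, integrated ratio, B score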
MrgX1 antag = human MrgX1 receptor antagonism, primary screen. B-score at 10 µM. AID 588676. 310,000 compounds, 1.3% hits. MRGX1-HEK293 calcium flux, Fluo-4, BAM8-22 antagonism; active compounds read low. Q96LB2;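 active = calcium-response B-score plate-corrected more than 3 library SD below zero, starting fluorescence within 5 deviations, no agonist response on first addition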;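 note: peak minus trough fluorescence over baseline after final BAM8-22 challenge near maximal dose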
RGS4 inh = human RGS4 inhibition. P49798. HEK293 M3R/RGS4 inducible, Fluo-4 calcium flux; active compounds read high; triggered by carbachol at its EC20. B-score at 10 µM. 310,000 compounds, 0.45% hits;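 active = B-score, a plate-corrected calcium signal, over three deviations above library mean, with baseline fluorescence within five deviations of library mean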;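 note: RGS4 expression induced by doxycycline in cells with stable M3 receptor; B-score is computed from the integrated fluorescence ratio over baseline after carbachol; higher B-score means a larger calcium signal and so more RGS4 inhibition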
Target sequence (P49798 whole entry, looked up): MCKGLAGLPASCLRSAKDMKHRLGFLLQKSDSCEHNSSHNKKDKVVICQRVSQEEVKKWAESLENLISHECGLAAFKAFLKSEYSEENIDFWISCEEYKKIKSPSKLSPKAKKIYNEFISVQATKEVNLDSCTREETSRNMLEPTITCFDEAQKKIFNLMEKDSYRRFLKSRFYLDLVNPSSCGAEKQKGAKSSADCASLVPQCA
MrgX1 allo conf = reconfirmed allosteric activator of human MrgX1 receptor; shares compounds with MrgX1 allo act; MrgX1-HEK293, Fluo-4 calcium fluorescence, FDSS; activation (ratio percentage), % at 10 µM; 1,200 compounds, 13% hits;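 active = ratio at least 3 SD above the weak peptide control, stable starting fluorescence, no direct agonism earlier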;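 note: compound followed by low BAM8-22 agonist challenge near EC20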
HEK293 Ca flux = activity in parental HEK293 cells lacking MrgX1; shares compounds with MrgX1 antag; Fluo-4 calcium fluorescence, FDSS; fluorescence ratio F(max-min)/F0 at 10 µM; 4,000 compounds, 2% hits; AID 624111;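 active = duplicate-averaged calcium fluorescence ratio at least three times the standard deviation of buffer wells, a nonspecific response in parental cells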
HEK293 Ca counter = activity in parental HEK293 cells without MrgX1 | shares compounds with MrgX1 antag | parental HEK293 calcium flux, Fluo-4 fluorescence ratio; active compounds read high | fluorescence ratio F(max-min)/F0 at 10 µM | 4,000 compounds, 0.4% hits | AID 624114;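 active = calcium fluorescence ratio, averaged over duplicates, at least 3 SD of the buffer-well ratio, meaning a nonspecific response in receptor-free cells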;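 note: untransfected parental HEK293 lacking MrgX1 used as counterscreen for MrgX1 allosteric activators; fluorescence change taken during the second addition on a kinetic imager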
HEK293 Ca cntr2 = counter-screen for MrgX1 activators: effect in parental HEK293 cells | shares compounds with MrgX1 antag | Fluo-4 calcium fluorescence (FDSS); active compounds read high | fluorescence ratio F(max-min)/F0 at 10 µM | 4,000 compounds, 8.7% hits | AID 624115;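 active = calcium fluorescence ratio at least three times the spread of buffer wells, meaning a non-specific response in parental cells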
Each line names hits and unclear results; the compound was inactive in the other large screens (follow-up assays come after a bar, where shown).

CCCOc1ncnc2c1[nH]c1ccccc12	none
O=C1NC2(CCCCCC2)Oc2ccccc21	none
CCCc1c(C(=O)Nc2ccc(F)cc2F)cnn1-c1ccccc1	MrgX1 allo act 11.5 | MrgX1 allo conf inactive | HEK293 Ca flux inactive | HEK293 Ca counter inactive | HEK293 Ca cntr2 inactive
O=C1CCC2=C(CCCC2=O)N1	MrgX1 allo act 10 | MrgX1 allo conf inactive | HEK293 Ca flux inactive | HEK293 Ca counter inactive | HEK293 Ca cntr2 inactive
O=C(CSc1nc2ccccc2[nH]1)NCc1ccc(F)cc1	MrgX1 allo act 9.5 | MrgX1 allo conf inactive | HEK293 Ca flux inactive | HEK293 Ca counter inactive | HEK293 Ca cntr2 inactive
COC(=O)c1sccc1NC(=O)COc1ccccc1Cl	none
Cc1cc(C)nc(-n2nc(C)c(Sc3ccc(F)cc3)c2N)n1	MrgX1 allo act 11 | MrgX1 allo conf inactive | HEK293 Ca flux inactive | HEK293 Ca counter inactive | HEK293 Ca cntr2 inactive
CCCc1nc2c(C)ccc(C)c2c(N)c1CC	none
Cc1cccc(NC(=S)NC(=O)/C=C/c2ccco2)n1	MrgX1 allo act 25.1 | MrgX1 allo conf 4.6% | HEK293 Ca flux inactive | HEK293 Ca counter inactive | HEK293 Ca cntr2 inactive
CCNC(=O)c1sc2cc(C)ccc2c1Cl	none
CC1CCCN(S(=O)(=O)c2ccc(C(=O)Nc3nnc(-c4ccccc4Cl)o3)cc2)C1 (stereo not drawn)	MrgX1 allo act 8.73 | MrgX1 allo conf inactive | HEK293 Ca flux inactive | HEK293 Ca counter inactive | HEK293 Ca cntr2 inactive
CCN1C(=O)C(CC(=O)Nc2ccc(F)cc2)N(Cc2ccco2)C1=S (stereo not drawn)	MrgX1 allo act 9.2 | MrgX1 allo conf inactive | HEK293 Ca flux inactive | HEK293 Ca counter inactive | HEK293 Ca cntr2 inactive
COC(=O)c1c(N2C(=O)Nc3ccccc3N2O)sc2c1CCCC2	none
Cc1ccc(CNC(=O)Cc2ccc(-c3ccccc3)cc2)cc1	none
COCCNC(=O)C1CC2Cn3c(nc4cc(C)c(C)cc43)C2N1C (stereo not drawn)	none
CC1=N/C(=C\c2ccc([N+](=O)[O-])cc2)C(=O)N1c1ccc(Cl)cc1	none
CNc1nc(Nc2ccc(C(C)=O)cc2)nc(OC(C(F)(F)F)C(F)(F)F)n1	MrgX1 allo act 8.6 | MrgX1 allo conf inactive | HEK293 Ca flux inactive | HEK293 Ca counter inactive | HEK293 Ca cntr2 inactive
O=C(Cn1cc2c(n1)CCCCC2)Nc1ccccc1Br	MrgX1 allo act 9.31 | MrgX1 allo conf 23.5% | HEK293 Ca flux inactive | HEK293 Ca counter inactive | HEK293 Ca cntr2 inactive
O=C(NCCCN1CCOCC1)c1ccc(CSc2ccc(Cl)cc2)cc1	MrgX1 allo act 9.1 | MrgX1 allo conf inactive | HEK293 Ca flux inactive | HEK293 Ca counter inactive | HEK293 Ca cntr2 inactive
CN(C)C(=O)c1cn(-c2ccccc2)nc1-c1cc2ccccc2o1	MrgX1 allo act 8 | MrgX1 allo conf inactive | HEK293 Ca flux inactive | HEK293 Ca counter inactive | HEK293 Ca cntr2 inactive
CN(Cc1ccccc1)Cc1nc2c(c(=O)n(C)c(=O)n2C)n1CCCc1ccccc1	MrgX1 allo act 8.1 | MrgX1 allo conf inactive | HEK293 Ca flux inactive | HEK293 Ca counter inactive | HEK293 Ca cntr2 inactive
COc1ccc(NC(=O)C2CC(c3c(F)cccc3Cl)=NO2)cc1OC (stereo not drawn)	none
COc1ccc(N(CC(=O)NCC(C)C)S(=O)(=O)c2ccccc2)cc1	none
C=CCc1c(C)nc(SC)nc1Nc1ccc(C(C)=O)cc1	MrgX1 allo act 7 | MrgX1 allo conf inactive | HEK293 Ca flux inactive | HEK293 Ca counter inactive | HEK293 Ca cntr2 inactive
COCCn1c(SCC(=O)Nc2ccc(N3CCOCC3)cc2)nc2ccccc21	none
